Data published in ChEMBL document CHEMBL4152200, “Targeting the entrance channel of NNIBP: Discovery of diarylnicotinamide 1,4-disubstituted 1,2,3-triazoles as novel HIV-1 NNRTIs with high potency against wild-type and E138K mutant virus” (Eur J Med Chem, 2018).

How the values were obtained:
[1] = test system: Human immunodeficiency virus 1; assay: Antiviral activity against HIV1 harboring reverse transcriptase E138K mutant infected in human MT4 cells assessed as inhibition of viral replication after 5 days by MTT assay; format: functional, organism-based; conditions: Human immunodeficiency virus 1, MT4, 120 h
[2] = Selectivity index, ratio of CC50 for human MT4 cells to EC50 for HIV1 harboring reverse transcriptase Y181C mutant; format: toxicity; conditions: read-out: Ratio CC50/EC50
Outline: (§1)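 SI is CC₅₀ divided by EC₅₀, both by MTT after 5 days in MT-4 cells. CC₅₀ comes from mock-infected cultures run in parallel and is the concentration reducing their viability by 50%. EC₅₀ comes from cultures infected with the given mutant strain at 100–300 CCID₅₀.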

MT4 = assay: Cytotoxicity against human MT4 cells assessed as decrease in cell viability after 5 days by MTT assay; format: cell-based; conditions: mt4, 120 h
Outline: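 Mock-infected MT-4 cells, exponentially growing, seeded with compound in culture medium without virus; run in parallel with the antiviral assay. Viability read spectrophotometrically by MTT reduction five days later.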

[3] = Selectivity index, ratio of CC50 for human MT4 cells to EC50 for HIV1 harboring reverse transcriptase Y188L mutant; format: toxicity; conditions: read-out: Ratio CC50/EC50; outline: as §1
[4] = Selectivity index, ratio of CC50 for human MT4 cells to EC50 for HIV1 harboring reverse transcriptase L100I mutant; format: toxicity; conditions: read-out: Ratio CC50/EC50; outline: as §1
[5] = test system: Human immunodeficiency virus 1; assay: Resistance factor, ratio of EC50 for HIV1 harboring reverse transcriptase K103N mutant to EC50 for wild-type HIV-1 3B; format: functional
Outline: (§2)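 Resistance fold is EC₅₀ against the mutant strain divided by EC₅₀ against WT IIIB. Both EC₅₀ values come from the 5-day MTT protection assay in MT-4 cells infected with 100–300 CCID₅₀ of virus.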

[6] = Selectivity index, ratio of CC50 for human MT4 cells to EC50 for HIV1 harboring reverse transcriptase F227L/V106A mutant; format: toxicity; conditions: read-out: Ratio CC50/EC50; outline: as §1
[7] = test system: Human immunodeficiency virus 1; assay: Antiviral activity against wild-type HIV-1 3B infected in human MT4 cells assessed as inhibition of viral replication after 5 days by MTT assay; format: functional, organism-based; conditions: Human immunodeficiency virus 1, 3B, MT4, 120 h
[8] = test system: Human immunodeficiency virus 1; assay: Antiviral activity against HIV1 harboring reverse transcriptase Y181C mutant infected in human MT4 cells assessed as inhibition of viral replication after 5 days by MTT assay; format: functional, organism-based; conditions: Human immunodeficiency virus 1, MT4, 120 h
[9] = test system: Human immunodeficiency virus 1; assay: Resistance factor, ratio of EC50 for HIV1 harboring reverse transcriptase E138K mutant to EC50 for wild-type HIV-1 3B; format: functional; outline: as §2
[10] = Selectivity index, ratio of CC50 for human MT4 cells to EC50 for wild-type HIV1 3B; format: toxicity; conditions: read-out: Ratio CC50/EC50
Outline: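 Wild-type HIV-1 IIIB at 100–300 CCID50 added to MT-4 cells with compound, with mock-infected wells in parallel. MTT viability was read at day 5. […] SI = CC50/EC50.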

[11] = test system: Human immunodeficiency virus 1; assay: Resistance factor, ratio of EC50 for HIV1 harboring reverse transcriptase F227L/V106A mutant to EC50 for wild-type HIV-1 3B; format: functional; outline: as §2
[12] = test system: Human immunodeficiency virus 1; assay: Antiviral activity against HIV1 harboring reverse transcriptase Y188L mutant infected in human MT4 cells assessed as inhibition of viral replication after 5 days by MTT assay; format: functional, organism-based; conditions: Human immunodeficiency virus 1, MT4, 120 h
Outline: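 MT-4 cells in exponential growth, resuspended into wells holding HIV-1 stock (IIIB, RES056 K103N/Y181C, F227L/V106A, L100I, K103N, E138K, Y181C or Y188L) at 100–300 CCID₅₀, or into mock-infected wells. Viability read by MTT reduction to formazan, measured spectrophotometrically 5 days post-infection. EC₅₀ is the concentration giving 50% protection against virus-induced cytotoxicity.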

[13] = Selectivity index, ratio of CC50 for human MT4 cells to EC50 for HIV1 harboring reverse transcriptase E138K mutant; format: toxicity; conditions: read-out: Ratio CC50/EC50; outline: as §1
[14] = test system: Human immunodeficiency virus 1; assay: Antiviral activity against HIV1 harboring reverse transcriptase K103N mutant infected in human MT4 cells assessed as inhibition of viral replication after 5 days by MTT assay; format: functional, organism-based; conditions: Human immunodeficiency virus 1, MT4, 120 h
[15] = test system: Human immunodeficiency virus 1; assay: Antiviral activity against HIV1 harboring reverse transcriptase L100I mutant infected in human MT4 cells assessed as inhibition of viral replication after 5 days by MTT assay; format: functional, organism-based; conditions: Human immunodeficiency virus 1, MT4, 120 h
[16] = Selectivity index, ratio of CC50 for human MT4 cells to EC50 for HIV-1 RES056 harboring reverse transcriptase K103N/Y181C double mutant infected in human MT4 cells; format: toxicity, cell-based; conditions: read-out: Ratio CC50/EC50; outline: as §1
[17] = Selectivity index, ratio of CC50 for human MT4 cells to EC50 for HIV1 harboring reverse transcriptase K103N mutant; format: toxicity; conditions: read-out: Ratio CC50/EC50; outline: as §1
[18] = test system: Human immunodeficiency virus 1; assay: Antiviral activity against HIV1 harboring reverse transcriptase F227L/V106A double mutant infected in human MT4 cells assessed as inhibition of viral replication after 5 days by MTT assay; format: functional, organism-based; conditions: Human immunodeficiency virus 1, MT4, 120 h
[19] = test system: Human immunodeficiency virus 1; assay: Resistance factor, ratio of EC50 for HIV1 harboring reverse transcriptase L100I mutant to EC50 for wild-type HIV-1 3B; format: functional; outline: as §2
[20] = test system: Human immunodeficiency virus 1; assay: Antiviral activity against HIV-1 RES056 harboring reverse transcriptase K103N/Y181C double mutant infected in human MT4 cells assessed as inhibition of viral replication after 5 days by MTT assay; format: functional, organism-based; conditions: Human immunodeficiency virus 1, RES056, MT4, 120 h
[21] = test system: Human immunodeficiency virus 1; assay: Resistance factor, ratio of EC50 for HIV1 harboring reverse transcriptase Y181C mutant to EC50 for wild-type HIV-1 3B; format: functional; outline: as §2
[22] = test system: Human immunodeficiency virus 1; assay: Resistance factor, ratio of EC50 for HIV1 harboring reverse transcriptase Y188L mutant to EC50 for wild-type HIV-1 3B; format: functional; outline: as §2

Row | SMILES | CC50 (MT4) | EC50 [7] | EC50 [12] | EC50 [14] | EC50 [15] | EC50 [18] | EC50 [20] | also measured
1 | Cc1cc(C)c(Oc2cc(Nc3ccc(C#N)cc3)ncc2C(=O)NCc2cn(CC(N)=O)nn2)c(C)c1 | 24000 nM | 172 nM | 4460 nM | 1030 nM | 3520 nM | 1800 nM | 5330 nM | EC50 [1]: 150 nM; selectivity ratio [2]: 29; selectivity ratio [3]: 5; selectivity ratio [4]: 7; Ratio EC50 [5]: 6; selectivity ratio [6]: 13; EC50 [8]: 830 nM; Ratio EC50 [9]: 0.9; selectivity ratio [10]: 139; Ratio EC50 [11]: 10.5; selectivity ratio [13]: 159; selectivity ratio [16]: 5; selectivity ratio [17]: 23; Ratio EC50 [19]: 20.5; Ratio EC50 [21]: 4.8; Ratio EC50 [22]: 25.9
2 | Cc1cc(C)c(Oc2cc(Nc3ccc(C#N)cc3)ncc2C(=O)NCc2cn(Cc3ccccc3F)nn2)c(C)c1 | > 222000 nM | 95 nM |  |  |  |  | > 222000 nM | 
3 | Cc1cc(C)c(Oc2cc(Nc3ccc(C#N)cc3)ncc2C(=O)NCc2cn(Cc3ccccc3Cl)nn2)c(C)c1 | ≥ 188000 nM | 104 nM |  |  |  |  | > 188000 nM | 
4 | Cc1cc(C)c(Oc2cc(Nc3ccc(C#N)cc3)ncc2C(=O)NCc2cn(Cc3cccc(F)c3)nn2)c(C)c1 | ≥ 205000 nM | 79 nM |  |  |  |  | > 205000 nM | 
5 | Cc1cc(C)c(Oc2cc(Nc3ccc(C#N)cc3)ncc2C(=O)NCc2cn(Cc3cccc([N+](=O)[O-])c3)nn2)c(C)c1 | ≥ 156000 nM | 37 nM |  |  |  |  | > 156000 nM | 
6 | CCOC(=O)Cn1cc(CNC(=O)c2cnc(Nc3ccc(C#N)cc3)cc2Oc2c(C)cc(C)cc2C)nn1 | 9530 nM | 653 nM |  |  |  |  | > 9530 nM | selectivity ratio [10]: 15; selectivity ratio [16]: < 1
7 | Cc1cc(C)c(Oc2cc(Nc3ccc(C#N)cc3)ncc2C(=O)NCc2cn(Cc3ccc(Cl)cc3)nn2)c(C)c1 | ≥ 120000 nM | 194 nM |  |  |  |  | > 120000 nM | 
8 | Cc1cc(C)c(Oc2cc(Nc3ccc(C#N)cc3)ncc2C(=O)NCc2cn(Cc3ccc(F)cc3)nn2)c(C)c1 | ≥ 153000 nM | 74 nM |  |  |  |  | > 153000 nM | 
9 | CC(=O)Cn1cc(CNC(=O)c2cnc(Nc3ccc(C#N)cc3)cc2Oc2c(C)cc(C)cc2C)nn1 | 19400 nM | 29 nM | 3200 nM | 260 nM | 1000 nM | 590 nM | 2210 nM | EC50 [1]: 26 nM; selectivity ratio [2]: 123; selectivity ratio [3]: 6; selectivity ratio [4]: 19; Ratio EC50 [5]: 9; selectivity ratio [6]: 33; EC50 [8]: 160 nM; Ratio EC50 [9]: 0.9; selectivity ratio [10]: 670; Ratio EC50 [11]: 20.3; selectivity ratio [13]: 756; selectivity ratio [16]: 9; selectivity ratio [17]: 73; Ratio EC50 [19]: 34.5; Ratio EC50 [21]: 5.5; Ratio EC50 [22]: 110.3
10 | CC(C)Nc1cccnc1N1CCN(C(=O)c2cc3cc(NS(C)(=O)=O)ccc3[nH]2)CC1 [DELAVIRDINE] |  | 38 nM | 840 nM | 3000 nM | 2540 nM | 2270 nM |  | EC50 [1]: 51 nM; Ratio EC50 [5]: 78.9; EC50 [8]: 2460 nM; Ratio EC50 [9]: 1.3; Ratio EC50 [11]: 59.7; Ratio EC50 [19]: 66.8; Ratio EC50 [21]: 64.7; Ratio EC50 [22]: 22.1
11 | Cc1cc(C#N)cc(C)c1Oc1nc(Nc2ccc(C#N)cc2)nc(N)c1Br [ETRAVIRINE] |  |  | 11 nM |  |  | 5 nM |  | 
12 | Cc1cn([C@H]2C[C@H](N=[N+]=[N-])[C@@H](CO)O2)c(=O)[nH]c1=O [ZIDOVUDINE] | > 7480 nM |  |  | 8 nM | 5 nM |  | 11 nM | 
